{"data": "Published values of several laboratories"}
{"Compound": "COc1cc(C(=O)N2CC[C@@H](O)[C@@H](N)C2)cc2nc(-c3cc4ccccc4n3CC3CC3)n(C)c12", "assay": "HPLC", "setting": "pH 7.4", "quantity": "chromatographic logD", "value": 3.7}
{"Compound": "CC(C)C[C@@H]1NC(=O)[C@@H]2CSSC[C@@H](C(=O)NCC(N)=O)NC(=O)[C@H](Cc3ccccc3)NC(=O)CNC(=O)[C@H](CC(N)=O)NC(=O)[C@@H]3CCCN3C(=O)CNC(=O)[C@@H]3CSSC[C@H](NC(=O)[C@H](CO)NC(=O)[C@H]([C@@H](C)O)NC(=O)[C@@H]4CCCN4C(=O)[C@H](C)NC(=O)[C@H](Cc4c[nH]c5ccccc45)NC(=O)[C@H](CC(=O)O)NC(=O)CNC(=O)[C@H](CCCNC(=N)N)NC(=O)CNC(=O)[C@H](CCC(N)=O)NC(=O)[C@@H]4CCCN4C(=O)[C@@H](NC(=O)CNC(=O)c4ccc(F)cc4)CSSC[C@H](NC(=O)CNC(=O)[C@H](C)NC1=O)C(=O)N[C@@H](C(C)C)C(=O)N3)C(=O)N[C@@H](CO)C(=O)N[C@@H](CCC(N)=O)C(=O)N[C@@H](CC(=O)O)C(=O)N[C@@H](CO)C(=O)N[C@@H](CC(=O)O)C(=O)N2", "assay": "shake flask", "system": "PBS", "setting": "pH 7.4", "quantity": "logD", "value": -1.68}
{"Compound": "Clc1ccc(COc2cc(OC[C@@H]3CCCN3)cnc2Cl)cn1", "assay": "shake flask", "system": "aqueous buffer", "setting": "pH 7.4", "quantity": "logD", "value": 1.9}
{"Compound": "O=c1c(O)c(NCc2ccccc2)c1=O", "assay": "shake flask", "system": "aqueous buffer", "setting": "1 h, pH 7.4", "quantity": "logD", "value": -1.4}
{"Compound": "O=C(O)CN1CCC(Oc2ccc([C@H]3CC[C@]4(CC3)OOC3(O4)C4CC5CC(C4)CC3C5)cc2)CC1 (stereo partly drawn)", "assay": "HPLC", "setting": "pH 7.4", "quantity": "chromatographic logD", "value": "3 to 3.3"}
{"Compound": "Cc1c(C(=O)NN2CCCCC2)nc(-c2ccc(Cl)cc2Cl)n1-c1ccc(OCCCF)cc1", "assay": "shake flask", "system": "aqueous buffer", "setting": "pH 7.4", "quantity": "logD", "value": 5.3}
{"Compound": "CN1CCC[C@H]1COc1cnc(Cl)c(OCc2ccc(Cl)nc2)c1", "assay": "shake flask", "system": "aqueous buffer", "setting": "pH 7.4", "quantity": "logD", "value": 2.2}
{"Compound": "Cc1c(C(=O)NN2CCCCC2)nc(-c2ccc(Cl)cc2Cl)n1-c1ccc(OCCCC(F)(F)F)cc1", "assay": "shake flask", "system": "aqueous buffer", "setting": "pH 7.4", "quantity": "logD", "value": "> 5.5"}
{"Compound": "C=CC1=C(C)C2=Cc3c(C=C)c(C)c4[n]3[Fe]([Cl])[n]3c(c(C)c(CCC(=O)O)c3=CC3=NC(=C4)C(C)=C3CCC(=O)O)=CC1=N2", "assay": "shake flask", "system": "aqueous buffer", "setting": "pH 9", "quantity": "logD", "value": 0.463}
